ChEMBL document CHEMBL2069193 (Bioorg Med Chem Lett, 2012)
Each block holds one compound with its values, some of them ahead of it.

Legend:
[1] = biological target: Protein kinase C gamma type (Homo sapiens) (UniProt P05129); experiment: Inhibition of human PKCgamma at 1 uM
[2] = biological target: Serine/threonine-protein kinase pim-1 (Homo sapiens) (UniProt P11309); experiment: Inhibition of human Pim-1 at 1 uM
[3] = biological target: Tyrosine-protein kinase ITK/TSK (Homo sapiens) (UniProt Q08881); experiment: Inhibition of human Itk at 1 uM
[4] = biological target: MAP kinase-activated protein kinase 5 (Homo sapiens) (UniProt Q8IW41); experiment: Inhibition of human PRAK at 1 uM
[5] = biological target: Tyrosine-protein kinase HCK (Homo sapiens) (UniProt P08631); experiment: Inhibition of human Hck at 1 uM
[6] = biological target: Rho-associated protein kinase 2 (Homo sapiens) (UniProt O75116); experiment: Inhibition of human ROCK2 at 1 uM
[7] = biological target: Tyrosine-protein kinase Yes (Homo sapiens) (UniProt P07947); experiment: Inhibition of human Yes at 1 uM
[8] = biological target: Calcium/calmodulin-dependent protein kinase type II subunit delta (Homo sapiens) (UniProt Q13557); experiment: Inhibition of human CaMK2delta at 1 uM
[9] = biological target: Dual specificity mitogen-activated protein kinase kinase 6 (Homo sapiens) (UniProt P52564); experiment: Inhibition of human MKK6 at 1 uM
Chain of Dual specificity mitogen-activated protein kinase kinase 6 (Homo sapiens) (P52564 whole entry): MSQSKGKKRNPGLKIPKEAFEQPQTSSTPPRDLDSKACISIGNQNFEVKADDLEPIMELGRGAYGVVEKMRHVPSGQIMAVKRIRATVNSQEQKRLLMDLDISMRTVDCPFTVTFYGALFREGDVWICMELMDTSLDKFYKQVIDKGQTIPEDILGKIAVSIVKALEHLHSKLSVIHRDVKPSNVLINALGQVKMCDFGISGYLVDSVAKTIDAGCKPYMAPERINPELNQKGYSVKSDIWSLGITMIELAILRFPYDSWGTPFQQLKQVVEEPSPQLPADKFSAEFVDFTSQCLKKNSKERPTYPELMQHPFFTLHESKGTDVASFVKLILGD

[10] = biological target: Receptor-type tyrosine-protein kinase FLT3 (Homo sapiens) (UniProt P36888); experiment: Inhibition of human Flt3 at 1 uM
[11] = biological target: Tyrosine-protein kinase receptor UFO (Homo sapiens) (UniProt P30530); experiment: Inhibition of human Axl at 1 uM
[12] = biological target: Mitogen-activated protein kinase 10 (Homo sapiens) (UniProt P53779); experiment: Inhibition of human JNK3 at 1 uM
[13] = biological target: Proto-oncogene tyrosine-protein kinase Src (Homo sapiens) (UniProt P12931); experiment: Inhibition of human cSRC at 1 uM
[14] = biological target: Vascular endothelial growth factor receptor 1 (Homo sapiens) (UniProt P17948); experiment: Inhibition of human Flt1 at 1 uM
Chain of Vascular endothelial growth factor receptor 1 (Homo sapiens) (P17948 whole entry): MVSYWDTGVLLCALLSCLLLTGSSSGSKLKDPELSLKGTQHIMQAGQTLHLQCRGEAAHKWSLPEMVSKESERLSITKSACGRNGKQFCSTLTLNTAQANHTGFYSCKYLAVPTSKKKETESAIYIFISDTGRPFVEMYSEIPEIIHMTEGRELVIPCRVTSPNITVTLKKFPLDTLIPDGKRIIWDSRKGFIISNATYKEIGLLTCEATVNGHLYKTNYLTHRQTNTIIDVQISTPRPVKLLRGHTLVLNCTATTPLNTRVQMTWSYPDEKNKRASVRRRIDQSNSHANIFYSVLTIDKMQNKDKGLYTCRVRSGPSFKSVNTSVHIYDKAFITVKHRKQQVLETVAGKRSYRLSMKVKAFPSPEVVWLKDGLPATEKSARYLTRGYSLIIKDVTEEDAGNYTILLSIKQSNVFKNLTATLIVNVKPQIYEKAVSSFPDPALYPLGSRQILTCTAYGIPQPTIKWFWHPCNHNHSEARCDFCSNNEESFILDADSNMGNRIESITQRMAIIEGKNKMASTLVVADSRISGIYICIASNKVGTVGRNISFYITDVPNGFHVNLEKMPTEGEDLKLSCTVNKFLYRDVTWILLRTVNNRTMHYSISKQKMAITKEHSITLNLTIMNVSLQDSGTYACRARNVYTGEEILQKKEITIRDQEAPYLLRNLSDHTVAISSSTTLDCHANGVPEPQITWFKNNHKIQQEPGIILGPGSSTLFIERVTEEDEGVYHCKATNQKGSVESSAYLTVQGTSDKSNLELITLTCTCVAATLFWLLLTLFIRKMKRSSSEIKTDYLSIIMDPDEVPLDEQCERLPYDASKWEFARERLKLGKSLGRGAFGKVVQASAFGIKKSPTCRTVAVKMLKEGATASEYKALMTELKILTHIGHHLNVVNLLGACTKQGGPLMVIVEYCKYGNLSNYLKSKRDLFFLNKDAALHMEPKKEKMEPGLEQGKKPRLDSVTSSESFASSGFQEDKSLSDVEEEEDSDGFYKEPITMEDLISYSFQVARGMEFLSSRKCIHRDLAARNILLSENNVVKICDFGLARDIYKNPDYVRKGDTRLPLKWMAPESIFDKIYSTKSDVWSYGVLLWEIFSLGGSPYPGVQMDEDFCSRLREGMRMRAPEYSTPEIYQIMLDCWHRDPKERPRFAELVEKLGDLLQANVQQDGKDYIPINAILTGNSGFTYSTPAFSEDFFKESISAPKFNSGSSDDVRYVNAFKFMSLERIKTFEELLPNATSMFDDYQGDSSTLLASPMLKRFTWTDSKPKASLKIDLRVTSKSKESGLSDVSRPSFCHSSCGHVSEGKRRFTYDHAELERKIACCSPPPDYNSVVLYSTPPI

[15] = biological target: Protein kinase C epsilon type (Homo sapiens) (UniProt Q02156); experiment: Inhibition of human PKCepsilon at 1 uM
[16] = biological target: Casein kinase I isoform delta (Homo sapiens) (UniProt P48730); experiment: Inhibition of human CK1delta at 1 uM
[17] = biological target: Proto-oncogene tyrosine-protein kinase receptor Ret (Homo sapiens) (UniProt P07949); experiment: Inhibition of human Ret at 1 uM
[18] = biological target: Tyrosine-protein kinase Fgr (Homo sapiens) (UniProt P09769); experiment: Inhibition of human Fgr at 1 uM
Chain of Tyrosine-protein kinase Fgr (Homo sapiens) (P09769 2-529 limits assumed): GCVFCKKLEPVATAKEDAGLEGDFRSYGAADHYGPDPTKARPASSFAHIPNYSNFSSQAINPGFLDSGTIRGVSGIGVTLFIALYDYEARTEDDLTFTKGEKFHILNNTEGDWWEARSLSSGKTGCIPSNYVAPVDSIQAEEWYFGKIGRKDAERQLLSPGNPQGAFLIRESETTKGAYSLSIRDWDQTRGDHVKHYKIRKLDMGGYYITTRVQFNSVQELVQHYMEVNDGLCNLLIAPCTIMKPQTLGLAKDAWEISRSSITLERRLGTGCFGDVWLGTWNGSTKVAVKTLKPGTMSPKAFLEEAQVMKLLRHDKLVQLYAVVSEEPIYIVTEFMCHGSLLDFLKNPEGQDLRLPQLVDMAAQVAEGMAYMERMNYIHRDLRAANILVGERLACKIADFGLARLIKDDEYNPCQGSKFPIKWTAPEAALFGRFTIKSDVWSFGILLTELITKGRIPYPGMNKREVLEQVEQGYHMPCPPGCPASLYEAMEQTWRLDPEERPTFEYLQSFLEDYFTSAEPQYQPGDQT

CHO = experiment: Cytotoxicity against CHO cells; assay type: cell-based; conditions: Cricetulus griseus
[19] = biological target: Tyrosine-protein kinase ZAP-70 (Homo sapiens) (UniProt P43403); experiment: Inhibition of human ZAP70 at 1 uM
[20] = biological target: Focal adhesion kinase 1 (Homo sapiens) (UniProt Q05397); experiment: Inhibition of human FAK at 1 uM
[21] = biological target: Protein-tyrosine kinase 2-beta (Homo sapiens) (UniProt Q14289); experiment: Inhibition of human Pyk2 at 1 uM
Chain of Protein-tyrosine kinase 2-beta (Homo sapiens) (Q14289 whole entry, looked up): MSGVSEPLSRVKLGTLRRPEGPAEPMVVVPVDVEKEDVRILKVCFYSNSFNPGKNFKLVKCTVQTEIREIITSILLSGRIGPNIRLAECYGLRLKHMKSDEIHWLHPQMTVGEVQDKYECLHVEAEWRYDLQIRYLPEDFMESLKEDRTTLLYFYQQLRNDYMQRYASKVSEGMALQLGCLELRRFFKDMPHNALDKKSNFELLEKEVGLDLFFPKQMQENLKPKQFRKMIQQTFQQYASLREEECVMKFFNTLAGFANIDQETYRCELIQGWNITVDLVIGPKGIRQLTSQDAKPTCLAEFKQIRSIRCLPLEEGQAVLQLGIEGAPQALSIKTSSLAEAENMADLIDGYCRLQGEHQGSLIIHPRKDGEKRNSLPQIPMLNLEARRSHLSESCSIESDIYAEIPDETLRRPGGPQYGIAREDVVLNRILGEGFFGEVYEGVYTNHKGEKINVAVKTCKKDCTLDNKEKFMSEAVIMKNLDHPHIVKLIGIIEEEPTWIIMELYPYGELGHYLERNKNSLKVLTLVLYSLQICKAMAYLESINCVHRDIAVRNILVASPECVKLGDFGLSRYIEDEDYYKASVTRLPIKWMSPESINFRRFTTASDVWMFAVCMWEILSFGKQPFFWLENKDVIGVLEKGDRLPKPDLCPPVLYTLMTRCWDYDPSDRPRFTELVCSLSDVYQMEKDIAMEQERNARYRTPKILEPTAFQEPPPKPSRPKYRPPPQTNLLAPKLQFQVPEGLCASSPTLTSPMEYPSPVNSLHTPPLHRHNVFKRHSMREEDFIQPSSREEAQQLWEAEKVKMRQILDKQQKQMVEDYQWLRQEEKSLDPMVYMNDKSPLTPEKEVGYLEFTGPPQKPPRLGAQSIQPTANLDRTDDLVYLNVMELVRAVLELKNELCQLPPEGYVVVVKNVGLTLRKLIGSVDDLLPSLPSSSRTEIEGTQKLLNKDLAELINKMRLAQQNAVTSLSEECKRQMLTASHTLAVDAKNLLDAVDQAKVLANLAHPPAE

[22] = biological target: Protein kinase C beta type (Homo sapiens) (UniProt P05771); experiment: Inhibition of human PKCbeta2 at 1 uM
[23] = biological target: Hepatocyte growth factor receptor (Homo sapiens) (UniProt P08581); experiment: Inhibition of human Met at 1 uM
[24] = biological target: Ribosomal protein S6 kinase alpha-6 (Homo sapiens) (UniProt Q9UK32); experiment: Inhibition of human Rsk4 at 1 uM
[25] = biological target: Fibroblast growth factor receptor 3 (Homo sapiens) (UniProt P22607); experiment: Inhibition of human FGFR3 at 1 uM
[26] = biological target: Macrophage colony-stimulating factor 1 receptor (Homo sapiens) (UniProt P07333); experiment: Inhibition of human Fms at 1 uM
[27] = biological target: Tyrosine-protein kinase Lyn (Homo sapiens) (UniProt P07948); experiment: Inhibition of human Lyn at 1 uM
Chain of Tyrosine-protein kinase Lyn (Homo sapiens) (P07948 2-512 limits assumed): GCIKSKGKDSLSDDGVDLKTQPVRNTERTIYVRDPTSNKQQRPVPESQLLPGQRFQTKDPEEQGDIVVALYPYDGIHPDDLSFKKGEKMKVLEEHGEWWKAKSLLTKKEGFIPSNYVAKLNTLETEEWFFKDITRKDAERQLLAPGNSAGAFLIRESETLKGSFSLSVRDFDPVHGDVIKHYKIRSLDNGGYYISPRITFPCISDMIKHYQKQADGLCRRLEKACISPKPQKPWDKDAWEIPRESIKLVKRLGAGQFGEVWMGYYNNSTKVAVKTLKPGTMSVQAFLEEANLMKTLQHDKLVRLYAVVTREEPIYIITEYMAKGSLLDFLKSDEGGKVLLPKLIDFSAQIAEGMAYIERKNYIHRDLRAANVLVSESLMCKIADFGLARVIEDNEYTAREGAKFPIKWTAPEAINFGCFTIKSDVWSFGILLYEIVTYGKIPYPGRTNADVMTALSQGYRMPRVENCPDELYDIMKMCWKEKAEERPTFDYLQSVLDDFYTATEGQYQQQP

[28] = biological target: Cyclin-dependent kinase 1/cyclin B1 (Homo sapiens) (UniProt P06493+P14635); experiment: Inhibition of human CDK1/cyclinB at 1 uM; assay type: protein-complex assay
Chain of Cyclin-dependent kinase 1/cyclin B1 (Homo sapiens) (P06493 whole entry, looked up): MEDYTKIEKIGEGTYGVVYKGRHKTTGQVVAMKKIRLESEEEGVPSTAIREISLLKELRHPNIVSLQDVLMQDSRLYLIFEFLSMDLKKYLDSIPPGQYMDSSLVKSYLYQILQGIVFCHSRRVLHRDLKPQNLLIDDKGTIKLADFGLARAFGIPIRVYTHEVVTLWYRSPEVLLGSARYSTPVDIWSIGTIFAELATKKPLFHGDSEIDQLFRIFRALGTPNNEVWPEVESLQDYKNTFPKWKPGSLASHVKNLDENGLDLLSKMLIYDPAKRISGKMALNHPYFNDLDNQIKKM
Chain of Cyclin-dependent kinase 1/cyclin B1 (Homo sapiens) (P14635 whole entry, looked up): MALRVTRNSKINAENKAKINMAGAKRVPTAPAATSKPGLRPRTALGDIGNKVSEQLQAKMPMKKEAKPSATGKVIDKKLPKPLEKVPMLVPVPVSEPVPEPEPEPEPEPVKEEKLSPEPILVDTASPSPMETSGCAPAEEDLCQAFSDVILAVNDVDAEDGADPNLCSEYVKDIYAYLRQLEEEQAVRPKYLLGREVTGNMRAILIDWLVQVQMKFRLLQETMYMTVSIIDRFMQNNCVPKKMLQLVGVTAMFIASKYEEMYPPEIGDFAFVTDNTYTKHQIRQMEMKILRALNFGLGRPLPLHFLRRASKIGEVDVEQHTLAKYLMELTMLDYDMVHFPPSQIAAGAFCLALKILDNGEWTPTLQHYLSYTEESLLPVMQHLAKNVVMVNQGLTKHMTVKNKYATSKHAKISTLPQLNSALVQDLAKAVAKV

LAD2 [29] = experiment: Inhibition of human LAD2 cells degranulation preincubated for 30 mins before streptavidin stimulation measured after 30 mins by measuring beta-hexosaminidase activity; assay type: functional, cell-based
In short: (§1)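 LAD2 mast cells sensitized overnight at 37 °C, 5% CO2 with 100 ng/ml biotin-IgE in StemPro-34 growth medium with 2 mM glutamine and 100 ng/ml SCF. They were washed into release buffer, plated at 10,000 cells/well, given drug for 30 min, then 125 ng/ml streptavidin for 30 min. Supernatant and freeze-thaw lysate were incubated 90 min at 37 °C with 1 mM p-nitrophenyl-N-acetyl-D-glucosamide, citrate pH 4.5.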

[30] = biological target: ALK tyrosine kinase receptor (Homo sapiens) (UniProt Q9UM73); experiment: Inhibition of human Alk at 1 uM
[31] = biological target: Tyrosine-protein kinase Lck (Homo sapiens) (UniProt P06239); experiment: Inhibition of human Lck at 1 uM
[32] = biological target: Inhibitor of nuclear factor kappa-B kinase subunit beta (Homo sapiens) (UniProt O14920); experiment: Inhibition of human IKKbeta at 1 uM
[33] = biological target: Aurora kinase A (Homo sapiens) (UniProt O14965); experiment: Inhibition of human Aurora-A at 1 uM
[34] = biological target: Tyrosine-protein kinase Fyn (Homo sapiens) (UniProt P06241); experiment: Inhibition of human Fyn at 1 uM
Chain of Tyrosine-protein kinase Fyn (Homo sapiens) (P06241 2-537 limits assumed): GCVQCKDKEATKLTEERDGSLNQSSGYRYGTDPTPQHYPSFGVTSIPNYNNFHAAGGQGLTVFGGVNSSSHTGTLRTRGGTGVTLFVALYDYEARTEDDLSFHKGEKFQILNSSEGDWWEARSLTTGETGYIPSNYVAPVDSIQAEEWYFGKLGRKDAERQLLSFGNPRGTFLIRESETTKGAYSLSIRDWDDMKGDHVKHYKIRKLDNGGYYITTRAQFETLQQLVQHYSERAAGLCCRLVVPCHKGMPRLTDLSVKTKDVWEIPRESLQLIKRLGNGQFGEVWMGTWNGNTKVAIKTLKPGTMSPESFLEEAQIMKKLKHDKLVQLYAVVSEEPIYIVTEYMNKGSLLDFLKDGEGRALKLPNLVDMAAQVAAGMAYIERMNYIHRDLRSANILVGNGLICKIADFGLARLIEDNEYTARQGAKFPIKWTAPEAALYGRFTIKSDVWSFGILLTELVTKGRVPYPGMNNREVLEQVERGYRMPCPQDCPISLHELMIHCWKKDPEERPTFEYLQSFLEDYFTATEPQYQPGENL

[35] = biological target: Glycogen synthase kinase-3 beta (Homo sapiens) (UniProt P49841); experiment: Inhibition of human GSK3beta at 1 uM
[36] = biological target: Mitogen-activated protein kinase kinase kinase 7 (Homo sapiens) (UniProt O43318); experiment: Inhibition of human TAK1 at 1 uM
[37] = biological target: 3-phosphoinositide-dependent protein kinase 1 (PDPK1) (Homo sapiens) (UniProt O15530); experiment: Inhibition of human PDK1 at 1 uM
[38] = biological target: Glycogen synthase kinase-3 alpha (Homo sapiens) (UniProt P49840); experiment: Inhibition of human GSK3alpha at 1 uM
[39] = biological target: Tyrosine-protein kinase BTK (Homo sapiens) (UniProt Q06187); experiment: Inhibition of human BTK at 1 uM
[40] = biological target: Serine/threonine-protein kinase Chk1 (Homo sapiens) (UniProt O14757); experiment: Inhibition of human CHK1 at 1 uM
[41] = biological target: High affinity nerve growth factor receptor (Homo sapiens) (UniProt P04629); experiment: Inhibition of human TrkA at 1 uM
LAD2 [42] = experiment: Inhibition of human LAD2 cells degranulation at 1 uM preincubated for 30 mins before streptavidin stimulation measured after 30 mins by measuring beta-hexosaminidase activity; assay type: functional; in short: as §1

Structure (SMILES): O=C(O)c1ccc(C(=O)Nc2cc(Nc3cnccn3)nc(-c3ccnc(N4CCNCC4)c3)c2)cc1
IC50 (CHO): > 20000 nM
IC50 (LAD2 [29]): 140 nM

Structure (SMILES): FC(F)(F)c1ccnc(Nc2cccc(-c3cccc(N4CCNCC4)c3)n2)c1
IC50 (CHO): 1000 nM

Structure (SMILES): Cc1ccnc(Nc2cccc(-c3ccnc(N4CCNCC4)c3)n2)c1
IC50 (CHO): 1000 nM

Structure (SMILES): O=C(Nc1cc(Nc2cnccn2)nc(-c2ccnc(N3CCNCC3)c2)c1)C1CCNCC1
IC50 (CHO): > 20000 nM
inhibition at 1 µM (LAD2 [42]): 14%

Structure (SMILES): FC(F)(F)c1ccnc(Nc2cccc(-c3ccnc(N4CCNCC4)c3)n2)c1
IC50 (CHO): 1000 nM

Structure (SMILES): c1cc(Nc2cnccn2)nc(-c2ccnc(N3CCNCC3)c2)c1
IC50 (CHO): > 15000 nM

Structure (SMILES): c1cc(-c2cccc(Nc3cnccn3)n2)cc(N2CCNCC2)c1
IC50 (CHO): > 15000 nM

More lines, main results first:

inhibition [1]: < 50%
inhibition [2]: < 50%
inhibition [3]: > 50%
inhibition [4]: < 50%
inhibition [5]: > 50%
inhibition [6]: < 50%
inhibition [7]: > 50%
inhibition [8]: < 50%
inhibition [9]: < 50%
inhibition [10]: > 50%
inhibition [11]: < 50%
inhibition [12]: < 50%
inhibition [13]: > 50%
inhibition [14]: < 50%
inhibition [15]: < 50%
inhibition [16]: < 50%
inhibition [17]: > 50%
inhibition [18]: > 50%
inhibition [19]: < 50%
inhibition [20]: < 50%
inhibition [21]: < 50%
inhibition [22]: < 50%
inhibition [23]: < 50%
inhibition [24]: < 50%
inhibition [25]: < 50%
inhibition [26]: < 50%
inhibition [27]: > 50%
inhibition [28]: < 50%
IC50 (LAD2 [29]): 118 nM
inhibition [30]: < 50%
inhibition [31]: > 50%
inhibition [32]: < 50%
inhibition [33]: < 50%
inhibition [34]: < 50%
inhibition [35]: < 50%
inhibition [36]: < 50%
inhibition [37]: < 50%
inhibition [38]: > 50%
inhibition [39]: > 50%
inhibition [40]: < 50%
inhibition [41]: < 50%
Structure (SMILES): Nc1cc(Nc2cnccn2)nc(-c2ccnc(N3CCNCC3)c2)c1
IC50 (CHO): > 20000 nM

IC50 (LAD2 [29]): 362 nM
Structure (SMILES): O=C(Nc1cc(Nc2cnccn2)nc(-c2ccnc(N3CCNCC3)c2)c1)c1ccccc1
IC50 (CHO): > 20000 nM

IC50 (LAD2 [29]): 331 nM
Structure (SMILES): O=C(Nc1cc(Nc2cnccn2)nc(-c2ccnc(N3CCNCC3)c2)c1)c1cncnc1
IC50 (CHO): > 20000 nM

IC50 (LAD2 [29]): 352 nM
Structure (SMILES): O=C(Cc1cccnc1)Nc1cc(Nc2cnccn2)nc(-c2ccnc(N3CCNCC3)c2)c1
IC50 (CHO): > 20000 nM

IC50 (LAD2 [29]): 122 nM
Structure (SMILES): O=C(Nc1cc(Nc2cnccn2)nc(-c2ccnc(N3CCNCC3)c2)c1)c1cccnc1
IC50 (CHO): > 20000 nM

IC50 (LAD2 [29]): 169 nM
Structure (SMILES): Cc1cc(C(=O)Nc2cc(Nc3cnccn3)nc(-c3ccnc(N4CCNCC4)c3)c2)n(C)n1
IC50 (CHO): > 20000 nM

IC50 (LAD2 [29]): 188 nM
Structure (SMILES): CNc1cc(Nc2cnccn2)nc(-c2ccnc(N3CCNCC3)c2)c1
IC50 (CHO): > 20000 nM

IC50 (LAD2 [29]): 204 nM
Structure (SMILES): O=C(Nc1cc(Nc2cnccn2)nc(-c2ccnc(N3CCNCC3)c2)c1)c1ccc(C(=O)O)nc1
IC50 (CHO): > 20000 nM

IC50 (LAD2 [29]): 1000 nM
Structure (SMILES): CC(=O)N1CCC(C(=O)Nc2cc(Nc3cnccn3)nc(-c3ccnc(N4CCNCC4)c3)c2)CC1
IC50 (CHO): > 20000 nM

IC50 (LAD2 [29]): 585 nM
Structure (SMILES): Oc1ccc(CNc2cc(Nc3cnccn3)nc(-c3ccnc(N4CCNCC4)c3)c2)cc1
IC50 (CHO): > 20000 nM
